Test results taken from ChEMBL document CHEMBL1129637, “Conformationally defined 6-s-trans-retinoic acid analogs. 3. Structure-activity relationships for nuclear receptor binding, transcriptional activity, and cancer chemopreventive activity” (J Med Chem, 1996).
Where “and” joins values, the source holds several entries; their conditions need not be identical. Equal entries are not always repeated.

Legend:
[1] = biological target: Cellular retinoic acid-binding protein 1 (Gallus gallus, UniProt P40220); assay: Inhibition of [3H]ATRA binding to chick skin Cytoplasmic retinoic acid binding protein
Chain of Cellular retinoic acid-binding protein 1 (Gallus gallus, UniProt P40220) (P40220 whole entry): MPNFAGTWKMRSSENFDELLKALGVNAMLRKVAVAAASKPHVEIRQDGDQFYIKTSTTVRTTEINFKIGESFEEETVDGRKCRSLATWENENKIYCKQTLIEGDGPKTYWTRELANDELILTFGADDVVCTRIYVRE

[2] = biological target: Cellular retinoic acid-binding protein 1 (Mus musculus, UniProt P62965); assay: Inhibition of [3H]ATRA binding to murine Cytoplasmic retinoic acid binding protein (CRABP) type 1
Chain of Cellular retinoic acid-binding protein 1 (Mus musculus, UniProt P62965) (P62965 whole entry): as the sequence (P40220 whole entry) above, with I68V, S71G, A86P, Y95H, K97T, I101L counted along it

[3] = biological target: T1, Retinoic acid receptor alpha (Mus musculus) (UniProt P11416); assay: Percent inhibition of [3H]ATRA binding to mouse Retinoic acid receptor RAR alpha; set-up: concentration or dose not given beside the values; settings: concentration not given here
T1 sequence (whole entry): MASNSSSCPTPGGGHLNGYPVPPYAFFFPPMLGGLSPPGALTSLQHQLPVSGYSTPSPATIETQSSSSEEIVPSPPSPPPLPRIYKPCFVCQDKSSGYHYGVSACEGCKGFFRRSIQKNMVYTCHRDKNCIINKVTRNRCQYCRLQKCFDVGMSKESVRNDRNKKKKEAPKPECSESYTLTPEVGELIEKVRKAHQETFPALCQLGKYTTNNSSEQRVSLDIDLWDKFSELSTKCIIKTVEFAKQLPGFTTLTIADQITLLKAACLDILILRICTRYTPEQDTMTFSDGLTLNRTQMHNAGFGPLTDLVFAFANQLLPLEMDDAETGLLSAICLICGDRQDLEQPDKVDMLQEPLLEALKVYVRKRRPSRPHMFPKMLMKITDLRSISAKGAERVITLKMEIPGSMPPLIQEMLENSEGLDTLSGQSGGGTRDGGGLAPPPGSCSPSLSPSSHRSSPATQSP
Method in brief: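 RARα was exposed to 1000 nM test retinoid plus 5 nM [3H]-(all-E)-RA. Displacement was compared with a positive control of 1000 nM unlabeled (all-E)-RA and with a no-retinoid control.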

Mus musculus [4] = species: Mus musculus; assay: Percentage papilloma reduction (81) at 45.9 nmol dose 1 hr prior to TPA; assay type: functional
Method in brief: (§1)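 Carcinogen-induced papillomas on mouse dorsal skin, with test retinoid applied 1 h before TPA. Percent papilloma reduction = (1 − mean tumors in retinoid-treated animals / mean tumors in controls) × 100. ED50 came from probit analysis of a dose-response curve. Estimated standard error is 20% of the mean.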

[5] = biological target: T2, Retinoic acid receptor alpha (Mus musculus, UniProt P11416); assay: Inhibition of [3H]ATRA binding to mouse Retinoic acid receptor RAR alpha
T2 sequence (P11416 whole entry): T1 sequence (whole entry)
Method in brief: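 Radioligand competition assay for RARα, measuring inhibition of [3H]-(all-E)-RA binding by unlabeled retinoid over a dose series to derive IC50.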

[6] = biological target: Cellular retinoic acid-binding protein 1 (Gallus gallus) (UniProt P40220); assay: Inhibition of chick skin Cytoplasmic retinoic acid binding protein at 100-fold excess ligand
Chain of Cellular retinoic acid-binding protein 1 (Gallus gallus) (P40220 whole entry, the tested form may be a part): as the sequence (P40220 whole entry) above

[7] = biological target: T3, Retinoic acid receptor RXR-alpha (Homo sapiens, UniProt P19793); assay: Inhibition of binding to human Retinoic acid receptor RXR DEF domain
T3 sequence (P19793 whole entry): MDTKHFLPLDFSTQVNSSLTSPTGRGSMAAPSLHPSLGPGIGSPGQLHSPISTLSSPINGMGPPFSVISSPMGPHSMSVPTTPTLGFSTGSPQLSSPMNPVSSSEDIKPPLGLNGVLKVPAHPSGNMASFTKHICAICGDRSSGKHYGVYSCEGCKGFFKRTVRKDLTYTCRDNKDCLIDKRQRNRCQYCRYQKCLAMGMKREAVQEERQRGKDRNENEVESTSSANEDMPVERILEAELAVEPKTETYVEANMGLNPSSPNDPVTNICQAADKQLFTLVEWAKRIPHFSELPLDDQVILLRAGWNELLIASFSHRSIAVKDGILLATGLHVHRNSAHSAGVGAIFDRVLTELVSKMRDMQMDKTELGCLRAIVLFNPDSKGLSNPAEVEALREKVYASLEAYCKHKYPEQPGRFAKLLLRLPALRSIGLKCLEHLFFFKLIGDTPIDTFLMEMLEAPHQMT

[8] = biological target: T4, Retinoic acid receptor RXR-alpha (Mus musculus, UniProt P28700); assay: Inhibition of [3H]-(9Z)-RA binding to mouse Retinoic acid receptor RXR alpha
T4 sequence (P28700 whole entry): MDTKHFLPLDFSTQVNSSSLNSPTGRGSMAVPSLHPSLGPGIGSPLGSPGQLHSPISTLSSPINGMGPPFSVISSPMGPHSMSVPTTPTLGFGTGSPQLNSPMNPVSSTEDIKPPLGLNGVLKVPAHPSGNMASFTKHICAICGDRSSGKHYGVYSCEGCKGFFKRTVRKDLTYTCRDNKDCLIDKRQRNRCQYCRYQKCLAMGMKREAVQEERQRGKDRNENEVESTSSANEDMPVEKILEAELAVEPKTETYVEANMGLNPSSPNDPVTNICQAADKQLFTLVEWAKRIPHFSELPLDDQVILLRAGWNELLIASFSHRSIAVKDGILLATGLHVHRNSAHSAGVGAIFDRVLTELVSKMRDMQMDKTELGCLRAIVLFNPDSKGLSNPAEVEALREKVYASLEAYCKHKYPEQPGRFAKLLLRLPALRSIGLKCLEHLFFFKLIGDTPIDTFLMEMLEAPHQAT

[9] = biological target: T5, Cellular retinoic acid-binding protein 2 (Mus musculus, UniProt P22935); assay: Inhibition of [3H]ATRA binding to murine Cytoplasmic retinoic acid binding protein (CRABP) type 2
T5 sequence (P22935 whole entry): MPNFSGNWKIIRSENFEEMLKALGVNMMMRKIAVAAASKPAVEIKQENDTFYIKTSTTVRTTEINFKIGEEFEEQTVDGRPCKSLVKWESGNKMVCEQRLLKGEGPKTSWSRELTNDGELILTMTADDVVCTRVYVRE

Mus musculus [10] = species: Mus musculus; assay: Antitumor activity in Mouse Skin Papilloma model; assay type: functional; method in brief: as §1
[11] = Inhibition of [3H]ATRA binding to Cytoplasmic retinoic acid binding protein (CRABP) type 1
Mus musculus [12] = species: Mus musculus; assay: Antitumor activity in Mouse Skin Papilloma model * Value determined by Dawson et al; assay type: functional

SMILES	IC50 [1] [nM]	Kd [2] [nM]	inhibition [3] [%]	Reduction (Mus musculus [4]) [%]	IC50 [5] [nM]	inhibition [6] [%]	Kd [7] [nM]	IC50 [8] [nM]	Kd [9]	ED50 (Mus musculus [10])	IC50 [11] [nM]	ED50 (Mus musculus [12]) [nmol]
CC1=C(C)/C(=C/C(C)=C/C=C/C(C)=C/C(=O)O)CCC1	1300	1.2	90	32	55	90	> 200	> 2000	13 nM	490 nM	–	–
C\C(C=C1C=CCCC1)=C/C=C/C(C)=C/C(=O)O	–	–	45	–	> 2000	45	> 200	> 2000	3 nM and 10 nM	–	> 10000	–
CC1=C(/C=C/C(C)=C\C=C\C(C)=C\C(=O)O)C(C)(C)CCC1 [ALITRETINOIN]	–	–	95	95	–	25	–	–	–	2.1 nM	–	–
CC(=C\C=C\C(C)=C\C(=O)O)/C=C1/C=CCCC1	> 10000	3	55	22	600	50	> 200	> 2000	13 nM	> 1000 nM	–	–
CC1=C(C(C)C)/C(=C/C(C)=C\C=C\C(C)=C\C(=O)O)CCC1	–	> 200	37	30	> 1000	43	33	620	–	> 100 nM	–	–
CCC1=C(C(C)C)/C(=C/C(C)=C/C=C/C(C)=CC(=O)O)CCC1	–	–	–	81	–	–	–	–	–	4.7 nmol	–	–
CC1=C(C)/C(=C/C(C)=C\C=C\C(C)=C\C(=O)O)CCC1	> 10000	> 200	10	50	> 2000	10	120	> 2000	> 200 nM	–	–	–
CC1=C(C(C)C)/C(=C/C(C)=C/C=C/C(C)=C/C(=O)O)CCC1	–	1	100	95	8	100	> 200	> 2000	–	5 nM	–	–
CCC1=C(C(C)C)/C(=C/C(C)=C\C=C\C(C)=C\C(=O)O)CCC1	> 10000	> 200	42	43	–	15	16	1000	> 200 nM	> 100 nM	–	–
CC(=CC(=O)O)/C=C/C=C(C)/C=C/C1=C(C)CCCC1(C)C [ISOTRETINOIN]	–	–	–	–	–	–	–	–	–	–	–	64
CCC1=C(C(C)C)/C(=C/C(C)=C/C=C/C(C)=C/C(=O)O)CCC1	–	–	98	99	–	100	–	> 2000	–	2.5 nM	–	–
CC1=C(/C=C/C(C)=C/C=C/C(C)=C/C(=O)O)C(C)(C)CCC1 [TRETINOIN]	–	–	100	95	–	100	–	–	–	3 nM	–	–
